Test results reported in ChEMBL document CHEMBL3352386, “Development of chiral praziquantel analogues as potential drug candidates with activity to juvenile Schistosoma japonicum” (2014).

Assays:
[1] = tested on: Schistosoma japonicum; assay: Antischistosomal activity against adult Schistosoma japonicum assessed as vitality reduction at 50 uM after 48 hrs (reference value: 0%); type: functional
[2] = tested on: Schistosoma japonicum; assay: Antischistosomal activity against adult Schistosoma japonicum assessed as vitality reduction at 50 uM after 24 hrs (reference value: 0%); type: functional
[3] = tested on: Schistosoma japonicum; assay: Antischistosomal activity against adult Schistosoma japonicum assessed as vitality reduction at 100 uM after 72 hrs (reference value: 0%); type: functional
[4] = tested on: Schistosoma japonicum; assay: Antischistosomal activity against adult Schistosoma japonicum assessed as worm survival at 100 uM after 72 hrs (reference value: 100%); type: functional
Summary of the method: (§1)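 Five adult male S. japonicum worms recovered 6 weeks post-infection from female ICR Kunming mice, in duplicate dishes of bicarbonate-buffered DMEM with 20% newborn calf serum, penicillin, streptomycin and amphotericin B. Compound diluted from DMSO stock; DMSO control. Kept at 37 °C, 5% CO2, observed daily by stereomicroscope. Survival% = surviving/total worms × 100.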

[5] = tested on: Schistosoma japonicum; assay: Antischistosomal activity against adult Schistosoma japonicum assessed as worm survival at 100 uM after 48 hrs (reference value: 100%); type: functional; summary of the method: as §1
[6] = tested on: Schistosoma japonicum; assay: Antischistosomal activity against juvenile Schistosoma japonicum assessed as vitality reduction at 50 uM after 48 hrs (reference value: 0%); type: functional
[7] = tested on: Schistosoma japonicum; assay: Antischistosomal activity against juvenile Schistosoma japonicum assessed as vitality reduction at 50 uM after 72 hrs (reference value: 0%); type: functional
[8] = tested on: Schistosoma japonicum; assay: Antischistosomal activity against adult Schistosoma japonicum assessed as vitality reduction at 50 uM after 72 hrs (reference value: 0%); type: functional
[9] = tested on: Schistosoma japonicum; assay: Antischistosomal activity against juvenile Schistosoma japonicum assessed as vitality reduction at 50 uM after 24 hrs (reference value: 0%); type: functional
[10] = tested on: Schistosoma japonicum; assay: Antischistosomal activity against adult Schistosoma japonicum assessed as worm survival at 50 uM after 48 hrs (reference value: 100%); type: functional; summary of the method: as §1
[11] = tested on: Schistosoma japonicum; assay: Antischistosomal activity against juvenile Schistosoma japonicum infected in ICR Kunming mouse assessed as worm reduction at 200 mg/kg, po for 5 days beginning on day 14 after infection (reference value: 0%)
[12] = tested on: Schistosoma japonicum; assay: Antischistosomal activity against adult Schistosoma japonicum assessed as vitality reduction at 100 uM after 24 hrs (reference value: 0%); type: functional
[13] = tested on: Schistosoma japonicum; assay: Antischistosomal activity against adult Schistosoma japonicum assessed as worm survival at 50 uM after 72 hrs (reference value: 100%); type: functional; summary of the method: as §1
[14] = tested on: Schistosoma japonicum; assay: Antischistosomal activity against juvenile Schistosoma japonicum assessed as worm survival at 50 uM after 48 hrs (reference value: 100%); type: functional
Summary of the method: (§2)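 Nine juvenile S. japonicum worms recovered 17 days post-infection from female ICR Kunming mice, in duplicate dishes of bicarbonate-buffered DMEM with 20% newborn calf serum plus penicillin, streptomycin and amphotericin B. Compound diluted from DMSO stock. Held at 37 °C, 5% CO2, with daily stereomicroscope scoring. Survival% = surviving/total worms × 100.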

[15] = tested on: Schistosoma japonicum; assay: Antischistosomal activity against adult Schistosoma japonicum assessed as worm survival at 100 uM after 24 hrs (reference value: 100%); type: functional; summary of the method: as §1
[16] = tested on: Schistosoma japonicum; assay: Antischistosomal activity against juvenile Schistosoma japonicum assessed as worm survival at 50 uM after 72 hrs (reference value: 100%); type: functional; summary of the method: as §2
[17] = tested on: Schistosoma japonicum; assay: Antischistosomal activity against adult Schistosoma japonicum assessed as vitality reduction at 100 uM after 48 hrs (reference value: 0%); type: functional
[18] = tested on: Schistosoma japonicum; assay: Antischistosomal activity against adult Schistosoma japonicum assessed as worm survival at 50 uM after 24 hrs (reference value: 100%); type: functional; summary of the method: as §1
[19] = tested on: Schistosoma japonicum; assay: Antischistosomal activity against juvenile Schistosoma japonicum assessed as worm survival at 50 uM after 24 hrs (reference value: 100%); type: functional; summary of the method: as §2
[20] = tested on: Schistosoma japonicum; assay: Antischistosomal activity against adult Schistosoma japonicum assessed as worm survival at 80 uM after 72 hrs (reference value: 100%); type: functional; summary of the method: as §1
[21] = tested on: Schistosoma japonicum; assay: Antischistosomal activity against adult Schistosoma japonicum assessed as worm survival at 80 uM after 48 hrs (reference value: 100%); type: functional; summary of the method: as §1
[22] = tested on: Schistosoma japonicum; assay: Antischistosomal activity against adult Schistosoma japonicum assessed as vitality reduction at 80 uM after 48 hrs (reference value: 0%); type: functional
[23] = tested on: Schistosoma japonicum; assay: Antischistosomal activity against adult Schistosoma japonicum assessed as worm survival at 80 uM after 24 hrs (reference value: 100%); type: functional; summary of the method: as §1
[24] = tested on: Schistosoma japonicum; assay: Antischistosomal activity against adult Schistosoma japonicum assessed as vitality reduction at 80 uM after 24 hrs (reference value: 0%); type: functional
[25] = tested on: Schistosoma japonicum; assay: Antischistosomal activity against adult Schistosoma japonicum assessed as vitality reduction at 80 uM after 72 hrs (reference value: 0%); type: functional

Row | Compound | inhibition at 50 µM [1] [%] | inhibition at 50 µM [2] [%] | inhibition at 100 µM [3] [%] | survival at 100 µM [4] [%] | survival at 100 µM [5] [%] | inhibition at 50 µM [6] [%] | inhibition at 50 µM [7] [%] | inhibition at 50 µM [8] [%] | inhibition at 50 µM [9] [%] | survival at 50 µM [10] [%] | inhibition in vivo at 200 mg/kg [11] [%] | inhibition at 100 µM [12] [%] | survival at 50 µM [13] [%] | survival at 50 µM [14] [%] | survival at 100 µM [15] [%] | survival at 50 µM [16] [%] | inhibition at 100 µM [17] [%] | survival at 50 µM [18] [%] | survival at 50 µM [19] [%] | survival at 80 µM [20] [%] | further results
1 | O=C1CC(C(=O)N2CC(=O)N3CCc4ccccc4[C@H]3C2)C1 | 0 | 4.5 | 8.9 | 100 | 100 | 30.9 | 34.6 | 0 | 30.9 | 100 | 19 | 6.7 | 100 | 88.3 | 100 | 88.3 | 8.7 | 100 | 88.3 | – | –
2 | O=C1CCC(C(=O)N2CC(=O)N3CCc4ccccc4[C@@H]3C2)CC1 | 60 | 73.3 | 77.8 | 60 | 60 | 64.2 | 66.7 | 55.5 | 60.5 | 80 | 60 | 86.7 | 100 | 48.3 | 40 | 44.1 | 82.2 | 60 | 51.6 | 100 | survival at 80 µM [21]: 100%; inhibition at 80 µM [22]: 69.3%; survival at 80 µM [23]: 60%; inhibition at 80 µM [24]: 82%; inhibition at 80 µM [25]: 60%
3 | O=C1CC(C(=O)N2CC(=O)N3CCc4ccccc4C3C2)C1 (racemic) | 0 | 13.3 | 10 | 100 | 100 | 35.8 | 37 | 0 | 35.8 | 100 | 7.7 | 6.7 | 100 | 82.5 | 100 | 82.5 | 10 | 100 | 82.5 | – | –
4 | O=C1CCC(C(=O)N2CC(=O)N3CCc4ccccc4C3C2)C1 (racemic) | 0 | 0 | 8.7 | 100 | 100 | 55.6 | 54.3 | 0 | 55.6 | 100 | 37.4 | 17.8 | 100 | 54.2 | 100 | 54.2 | 13.3 | 100 | 54.2 | 100 | survival at 80 µM [21]: 100%; inhibition at 80 µM [22]: 13.3%; survival at 80 µM [23]: 100%; inhibition at 80 µM [24]: 23.3%; inhibition at 80 µM [25]: 0%
5 | O=C(C1CCCCC1)N1CC(=O)N2CCc3ccccc3C2C1 (stereo not given) [PRAZIQUANTEL] | – | – | – | – | – | – | – | – | – | – | 19.9 | – | – | – | – | – | – | – | – | – | –
6 | O=C1CC(C(=O)N2CC(=O)N3CCc4ccccc4[C@@H]3C2)C1 | 15.5 | 17.8 | 22.7 | 100 | 100 | 37 | 38.3 | 15.3 | 32.1 | 100 | 41 | 24.5 | 100 | 100 | 100 | 100 | 22 | 100 | 100 | – | –
7 | O=C1CCC(C(=O)N2CC(=O)N3CCc4ccccc4[C@H]3C2)C1 (stereo not given in full) | 0 | 4.5 | 15.3 | 100 | 100 | 45.7 | 53.1 | 0 | 45.7 | 100 | 24.6 | 16 | 100 | 100 | 100 | 85 | 15.5 | 100 | 100 | – | –
8 | O=C1CCC(C(=O)N2CC(=O)N3CCc4ccccc4[C@@H]3C2)C1 (stereo not given in full) | 0 | 15.5 | 11.1 | 100 | 100 | 38.3 | 50.6 | 6.7 | 38.3 | 100 | 44.1 | 13.3 | 100 | 100 | 100 | 88.3 | 11.1 | 100 | 100 | – | –
9 | O=C1CCC(C(=O)N2CC(=O)N3CCc4ccccc4C3C2)CC1 (racemic) | 64.5 | 40 | 55.3 | 100 | 100 | 34.6 | 34.6 | 66.7 | 35.8 | 100 | 27.7 | 46.7 | 100 | 69.2 | 100 | 69.2 | 60 | 100 | 69.2 | 100 | survival at 80 µM [21]: 100%; inhibition at 80 µM [22]: 64.5%; survival at 80 µM [23]: 100%; inhibition at 80 µM [24]: 48.9%; inhibition at 80 µM [25]: 66.7%
10 | O=C1CCC(C(=O)N2CC(=O)N3CCc4ccccc4[C@H]3C2)CC1 | 0 | 0 | 15.5 | 100 | 100 | 29.6 | 29.6 | 0 | 29.6 | 100 | 18 | 8.7 | 100 | 88.3 | 100 | 88.3 | 15.3 | 100 | 88.3 | – | –
